Reference: ChEMBL document CHEMBL1153899, “Discovery of benzothiazole derivatives as efficacious and enterocyte-specific MTP inhibitors” (Bioorg Med Chem Lett, 2009)
Activity calls are given as the source filed them. No cut-off for these calls is given here.

Tests used:
[1] = Cmax in Sprague-Dawley rat at 1 mg/kg, iv; format: ADME, organism-based; set-up: dose 1 mg/kg, route intravenous; details: in vivo
[2] = AUC (0 to infinity) in Sprague-Dawley rat at 1 mg/kg, iv; format: ADME, organism-based; set-up: time infinity, dose 1 mg/kg, route intravenous; details: plasma
[3] = Cmax in Sprague-Dawley rat at 3 mg/kg, po; format: ADME, organism-based; set-up: dose 3 mg/kg, route oral; details: in vivo
[4] = Tmax in Sprague-Dawley rat at 3 mg/kg, po; format: ADME, organism-based; set-up: dose 3 mg/kg, route oral; details: in vivo
Method in brief: (§1)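 Rats dosed orally at 3 mg/kg; Cmax, Tmax, oral half-life and AUC determined from plasma, and oral bioavailability (%F) calculated against the 1 mg/kg IV bolus.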

[5] = Half life in Sprague-Dawley rat at 3 mg/kg, po; format: ADME, organism-based; set-up: dose 3 mg/kg, route oral; details: in vivo
[6] = AUC (0 to infinity) in Sprague-Dawley rat at 3 mg/kg, po; format: ADME, organism-based; set-up: dose 3 mg/kg, route oral, time infinity; details: plasma
[7] = Oral bioavailability in Sprague-Dawley rat at 3 mg/kg; format: ADME, organism-based; details: in vivo; method in brief: as §1
[8] = AUC (0 to infinity) in Sprague-Dawley rat plasma at 3 mg/kg, po; format: ADME, organism-based; set-up: time infinity, dose 3 mg/kg, route oral
Method in brief: (§2)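 Dose-proportionality PK in Sprague–Dawley rats (n = 3) given single oral doses of 3, 10, 30 or 100 mg/kg. Liver and plasma were sampled at 0.5, 1, 2, 4 and 8 h and assayed for drug concentration to derive Cmax, AUC(0–∞) and T1/2.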

[9] = AUC (0 to infinity) in Sprague-Dawley rat plasma at 10 mg/kg, po; format: ADME, organism-based; set-up: time infinity, dose 10 mg/kg, route oral; method in brief: as §2
[10] = AUC (0 to infinity) in Sprague-Dawley rat plasma at 30 mg/kg, po; format: ADME, organism-based; set-up: time infinity, dose 30 mg/kg, route oral; method in brief: as §2
[11] = AUC (0 to infinity) in Sprague-Dawley rat plasma at 100 mg/kg, po; format: ADME, organism-based; set-up: time infinity, dose 100 mg/kg, route oral; method in brief: as §2
[12] = Cmax in Sprague-Dawley rat plasma at 3 mg/kg, po; format: ADME, organism-based; set-up: dose 3 mg/kg, route oral; method in brief: as §2
[13] = Cmax in Sprague-Dawley rat plasma at 10 mg/kg, po; format: ADME, organism-based; set-up: dose 10 mg/kg, route oral; method in brief: as §2
[14] = Cmax in Sprague-Dawley rat plasma at 30 mg/kg, po; format: ADME, organism-based; set-up: dose 30 mg/kg, route oral; method in brief: as §2
[15] = Cmax in Sprague-Dawley rat plasma at 100 mg/kg, po; format: ADME, organism-based; set-up: dose 100 mg/kg, route oral; method in brief: as §2
[16] = Half life in Sprague-Dawley rat plasma at 3 mg/kg, po; format: ADME, organism-based; set-up: dose 3 mg/kg, route oral; method in brief: as §2
[17] = Half life in Sprague-Dawley rat plasma at 10 mg/kg, po; format: ADME, organism-based; set-up: dose 10 mg/kg, route oral; method in brief: as §2
[18] = Half life in Sprague-Dawley rat plasma at 30 mg/kg, po; format: ADME, organism-based; set-up: dose 30 mg/kg, route oral; method in brief: as §2
[19] = Half life in Sprague-Dawley rat plasma at 100 mg/kg, po; format: ADME, organism-based; set-up: dose 100 mg/kg, route oral; method in brief: as §2
[20] = AUC (0 to infinity) in Sprague-Dawley rat liver at 3 mg/kg, po; format: ADME, organism-based; set-up: time infinity, dose 3 mg/kg, route oral; method in brief: as §2
[21] = AUC (0 to infinity) in Sprague-Dawley rat liver at 10 mg/kg, po; format: ADME, organism-based; set-up: time infinity, dose 10 mg/kg, route oral; method in brief: as §2
[22] = AUC (0 to infinity) in Sprague-Dawley rat liver at 30 mg/kg, po; format: ADME, organism-based; set-up: dose 30 mg/kg, route oral, time infinity; method in brief: as §2
[23] = AUC (0 to infinity) in Sprague-Dawley rat liver at 100 mg/kg, po; format: ADME, organism-based; set-up: time infinity, dose 100 mg/kg, route oral; method in brief: as §2
[24] = Cmax in Sprague-Dawley rat liver at 3 mg/kg, po; format: ADME, organism-based; set-up: dose 3 mg/kg, route oral; method in brief: as §2
[25] = Cmax in Sprague-Dawley rat liver at 10 mg/kg, po; format: ADME, organism-based; set-up: dose 10 mg/kg, route oral; method in brief: as §2
[26] = Cmax in Sprague-Dawley rat liver at 30 mg/kg, po; format: ADME, organism-based; set-up: dose 30 mg/kg, route oral; method in brief: as §2
[27] = Cmax in Sprague-Dawley rat liver at 100 mg/kg, po; format: ADME, organism-based; set-up: dose 100 mg/kg, route oral; method in brief: as §2
[28] = Half life in Sprague-Dawley rat liver at 3 mg/kg, po; format: ADME, organism-based; set-up: dose 3 mg/kg, route oral; method in brief: as §2
Mus musculus = experiment: Decrease in total food intake in 28-day diet-induced obesity C57BL/6 mouse model at 1 to 3 mg/kg, po daily for 4 weeks measured on day 4

Cmax [1]: 5980 ng/mL | AUC(0-inf) [2]: 976 ng·h/mL | Cmax [3]: 22.2 ng/mL | Tmax [4]: 0.5 h | half-life [5]: 2.13 h | AUC(0-inf) [6]: 40.8 ng·h/mL | bioavailability [7]: 1.29% | AUC(0-inf) [8]: 109 ng·h/mL | AUC(0-inf) [9]: 224 ng·h/mL | AUC(0-inf) [10]: 510 ng·h/mL | AUC(0-inf) [11]: 598 ng·h/mL | Cmax [12]: 35 ng/mL | Cmax [13]: 58 ng/mL | Cmax [14]: 49.5 ng/mL | Cmax [15]: 69.5 ng/mL | half-life [16]: 2.42 h | half-life [17]: 7.91 h | half-life [18]: 10.4 h | half-life [19]: 5.44 h | AUC(0-inf) [20]: 1220 ng·h/mL | AUC(0-inf) [21]: 2640 ng·h/mL | AUC(0-inf) [22]: 3030 ng·h/mL | AUC(0-inf) [23]: 1780 ng·h/mL | Cmax [24]: 57 µg/kg | Cmax [25]: 90.1 µg/kg | Cmax [26]: 73.1 µg/kg | Cmax [27]: 84 µg/kg | half-life [28]: 10.7 h
SMILES: CC(C)c1ccc(-c2ccccc2C(=O)Nc2ccc3nc(C(=O)N[C@H](C(=O)N(C)Cc4ccc(F)cc4)c4ccccc4)sc3c2)cc1
Activity (Mus musculus): Active
